For assay [1], the system named is S. aureus biofilm. Put plainly: Activity against mature S. aureus biofilm. In kind it is cell-based, Staphylococcus aureus. The conditions noted are these: treatment for 8 h.
In assay [2] the test system is S.aureus infected skin wound. Put plainly: In vivo anti-infection study, S.aureus infected full-thickness wound model. Also on record: species or system rat. The conditions noted are these: SD rats, early stages, n = 5. In short, it runs like this: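 Rats bearing S. aureus-infected skin wounds were given PBS (control) or test compound. Wound beds were inspected visually for yellow pus in the early stages. Infection was confirmed by agar plate counts of tissue exudate from wound sites on day 3. Wound healing and wound size were followed over time. Mean ± SD, n = 5.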

1 substance from article PMC10407542 (The Innovation, 2023) can be followed below.

With N3-Arg-Trp-Arg-Trp-Arg-Trp-NH2 [AMP], the “minimum eradication biofilm concentration” value in assay [1] is 1,280 μmol L^−1. Further, the “pyogenic infection (yellow pus) on the infected wound bed” value in assay [2] is recorded as “not observed”.
